Active and inactive are the calls of the source. No cut-off for these calls is given here.
Key:
[1] = target: T1, ATP-dependent RNA helicase DDX3X (Homo sapiens, UniProt O00571); experiment: Inhibition of full length His-tagged human DDX3X expressed in Escherichia coli assessed as reduction in DDX3X helicase activity using FAM-labeled double stranded RNA as substrate after 40 mins by FRET assay relative to control
In short: (§1)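 Recombinant His-tagged full-length DDX3X expressed in E. coli, Ni-NTA purified. Unwinding of FAM-labelled dsRNA, with capture strand at 100 nM, in Tris-HCl pH 8, 70 mM KCl, 2 mM MgCl2, 2 mM DTT, 2 mM ATP. Started with DDX3X, 37°C, 40 min, fluorescence read every 30 s. Initial slope gives unwinding rate; IC50 by nonlinear regression of triplicates.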

West Nile virus [2] = experiment: Antiviral activity against West Nile virus; format: functional, organism-based
In short: (§2)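 Huh7 cells (2.5 × 10^5 per well, overnight) infected with lineage 2 WNV at MOI 0.1 for 1 h at 37°C, washed, then compound added in 10-fold dilutions (final 100–0.01 μM) with DMSO as virus control. Agarose overlay, 4 days at 37°C, methanol fixation, crystal violet staining. PFU relative to DMSO; IC50 by exponential fit at 50% PFU. Duplicates, repeated at least twice.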

West Nile virus [3] = experiment: Antiviral activity against West Nile virus infected in human HuH7 cells assessed as reduction in capsid protein levels at 1 uM added at 1 hr post infection by SDS-PAGE analysis; format: functional, organism-based
In short: (§3)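 Huh7 cells were infected with WNV at MOI 0.1, with compound at 1 µM added 1 h or 3 h after infection; a no-compound infected control was run alongside. Cell lysates were run on 10% SDS-PAGE and immunoblotted with anti-capsid polyclonal antibody, then peroxidase-conjugated anti-rabbit IgG.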

Vero = experiment: Cytotoxicity against African green monkey Vero cells after 3 days by MTT assay; format: cell-based; settings: Chlorocebus sabaeus, 72 h
In short: (§4)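 Confluent monolayers were washed with PBS and treated in DMEM with DMSO alone (control) or compound at final 100, 10, 1, 0.1, 0.01 μM. Cells were incubated 3 days at 37°C, then given MTT with absorbance read at 570 nm. Cytotoxicity was taken as the OD ratio of treated to DMSO wells, and CC50 was the concentration killing 50% of uninfected cells.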

West Nile virus [4] = experiment: Antiviral activity against West Nile virus infected in human HuH7 cells assessed as reduction in capsid protein levels at 1 uM added at 3 hrs post infection by SDS-PAGE analysis; format: functional, organism-based; in short: as §3
[5] = target: T2, ATP-dependent RNA helicase DDX1 (Homo sapiens, UniProt Q92499); experiment: Inhibition of human DDX1 helicase activity
T2 sequence (Q92499 whole entry): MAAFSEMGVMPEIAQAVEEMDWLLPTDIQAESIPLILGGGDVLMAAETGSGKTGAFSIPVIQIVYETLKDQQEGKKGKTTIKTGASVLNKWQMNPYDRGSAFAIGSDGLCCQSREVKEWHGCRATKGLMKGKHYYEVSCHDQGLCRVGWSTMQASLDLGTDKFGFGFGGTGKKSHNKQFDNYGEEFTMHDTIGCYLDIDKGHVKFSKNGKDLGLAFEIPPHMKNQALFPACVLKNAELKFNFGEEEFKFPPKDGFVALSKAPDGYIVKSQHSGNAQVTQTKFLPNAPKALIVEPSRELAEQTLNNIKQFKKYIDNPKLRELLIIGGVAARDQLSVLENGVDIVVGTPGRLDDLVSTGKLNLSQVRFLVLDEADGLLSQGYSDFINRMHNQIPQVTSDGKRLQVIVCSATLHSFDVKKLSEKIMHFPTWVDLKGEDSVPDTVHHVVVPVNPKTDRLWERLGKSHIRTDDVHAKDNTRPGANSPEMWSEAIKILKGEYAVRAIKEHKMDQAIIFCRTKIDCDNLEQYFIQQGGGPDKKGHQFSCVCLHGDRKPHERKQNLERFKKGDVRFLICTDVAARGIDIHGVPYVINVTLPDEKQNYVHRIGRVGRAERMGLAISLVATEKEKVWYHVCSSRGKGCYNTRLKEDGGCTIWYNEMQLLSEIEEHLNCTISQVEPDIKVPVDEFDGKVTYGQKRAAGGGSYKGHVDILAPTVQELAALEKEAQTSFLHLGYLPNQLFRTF

West Nile virus [6] = experiment: Antiviral activity against West Nile virus infected in human HuH7 cells assessed as reduction in complementary RNA at 1 uM added at 1 hr post viral infection by PCR analysis; format: functional, organism-based
In short: (§5)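 Huh7 cells infected with WNV at MOI 0.1; compound at 1 µM added 1 h or 3 h after infection. Total RNA (200 ng) reverse-transcribed with strand-specific primers for genomic or complementary WNV RNA, then quantified by real-time PCR against plasmid standards. Detection limit 10 copies. Means with standard deviation.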

West Nile virus [7] = experiment: Antiviral activity against West Nile virus infected in human HuH7 cells incubated for 4 days by crystal violet staining based plaque reduction assay; format: functional, organism-based; settings: Huh-7, 96 h; in short: as §2
West Nile virus [8] = experiment: Antiviral activity against West Nile virus infected in human HuH7 cells at 1 to 10 uM added after 3 hrs post infection by crystal violet staining based plaque reduction assay; format: functional, organism-based
In short: (§6)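 Huh7 cells infected with WNV at MOI 0.1; compound at 1 µM and 10 µM added at various times relative to infection. Read-out by viral plaque reduction assay. Means with standard deviation.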

West Nile virus [9] = experiment: Antiviral activity against West Nile virus infected in human HuH7 cells assessed as reduction in genomic RNA at 1 uM added at 3 hrs hrs post viral infection by PCR analysis; format: functional, organism-based; in short: as §5
A549 = experiment: Cytotoxicity against human A549 cells after 3 days by MTT assay; format: cell-based; settings: A549, 72 h; in short: as §4
[10] = Metabolic stability in human liver microsomes at 50 uM after 60 mins in presence of NADPH-generating system by LC-UV-MS analysis; format: ADME, Microsome; settings: read-out: Stability
In short: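 Compound at 50 μM final (DMSO ≤2%) incubated with human liver microsomes (0.2 mg/mL) and NADPH-generating system in 125 mM phosphate buffer pH 7.4, 37 °C, 60 min. Remaining compound measured by LC-ESI-MS in positive ion mode, with UV at 280 nm.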

West Nile virus [11] = experiment: Antiviral activity against West Nile virus infected in human A549 cells incubated for 4 days by crystal violet staining based plaque reduction assay; format: functional, organism-based; settings: A549, 96 h
In short: (§7)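 Cell monolayers at 80–90% confluence were infected with WNV lineage 2 strain at MOI 0.1 for 1 h at 37°C with 5% CO2, then washed. DMSO vehicle or compound (final 100, 10, 1, 0.1, 0.01 μM) was added in duplicate under a 0.5% agarose overlay. Ribavirin served as reference. After methanol fixation and 0.1% crystal violet staining, PFU were expressed relative to DMSO control. IC50 was interpolated at 50% PFU; experiments were repeated at least twice.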

[12] = Apparent permeability of the compound by PAMPA; format: ADME
In short: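 PAMPA: 0.5 mM donor solution in pH 7.4 phosphate buffer, diluted from 1 mM DMSO stock. Filter coated with 1% phosphatidylcholine in dodecane; acceptor 50% DMSO in buffer. Incubated 5 h at room temperature with shaking. Donor and acceptor quantified by LC-UV at 280 nm and Papp calculated. Three plates on different days.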

West Nile virus [13] = experiment: Antiviral activity against West Nile virus infected in human HuH7 cells at 1 to 10 uM added before 2 hrs post infection by crystal violet staining based plaque reduction assay; format: functional, organism-based; in short: as §6
West Nile virus [14] = experiment: Antiviral activity against West Nile virus infected in African green monkey Vero cells incubated for 4 days by crystal violet staining based plaque reduction assay; format: functional, organism-based; settings: 96 h; in short: as §7
West Nile virus [15] = experiment: Antiviral activity against West Nile virus infected in human HuH7 cells assessed as reduction in genomic RNA at 1 uM added at 1 hr post viral infection by PCR analysis; format: functional, organism-based; in short: as §5
Huh-7 = experiment: (§8) Cytotoxicity against human HuH7 cells after 3 days by MTT assay; format: cell-based; settings: Homo sapiens, Huh-7, 72 h
In short: (§9)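 Huh7 cells (2.5 × 10^4 per well) adhered overnight. Confluent monolayers washed, then treated with compound (final 100–0.01 μM) or DMSO control for 3 days at 37°C. Viability by MTT, absorbance 570 nm, expressed relative to DMSO-treated cells.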

[16] = as §8; format: cell-based, Huh-7; settings: human, HuH7 cells; in short: as §9
[17] = target: T1, ATP-dependent RNA helicase DDX3X; experiment: Competitive inhibition of full length His-tagged human DDX3X expressed in Escherichia coli assessed as reduction in DDX3X helicase activity using 0.024 uM FAM-labeled double stranded RNA as substrate after 40 mins by FRET assay relative to control; in short: as §1
[18] = target: T1, ATP-dependent RNA helicase DDX3X; experiment: Competitive inhibition of human full length His-tagged DDX3X helicase activity expressed in Escherichia coli using FAM-labeled double stranded RNA as substrate at 0.1 uM after 40 mins by fluorescence assay; in short: as §1
[19] = target: T1, ATP-dependent RNA helicase DDX3X; experiment: Competitive inhibition of full length His-tagged human DDX3X expressed in Escherichia coli assessed as reduction in DDX3X helicase activity using 0.1 uM FAM-labeled double stranded RNA as substrate after 40 mins by FRET assay relative to control; in short: as §1

T1 sequence (O00571 2-662 limits assumed): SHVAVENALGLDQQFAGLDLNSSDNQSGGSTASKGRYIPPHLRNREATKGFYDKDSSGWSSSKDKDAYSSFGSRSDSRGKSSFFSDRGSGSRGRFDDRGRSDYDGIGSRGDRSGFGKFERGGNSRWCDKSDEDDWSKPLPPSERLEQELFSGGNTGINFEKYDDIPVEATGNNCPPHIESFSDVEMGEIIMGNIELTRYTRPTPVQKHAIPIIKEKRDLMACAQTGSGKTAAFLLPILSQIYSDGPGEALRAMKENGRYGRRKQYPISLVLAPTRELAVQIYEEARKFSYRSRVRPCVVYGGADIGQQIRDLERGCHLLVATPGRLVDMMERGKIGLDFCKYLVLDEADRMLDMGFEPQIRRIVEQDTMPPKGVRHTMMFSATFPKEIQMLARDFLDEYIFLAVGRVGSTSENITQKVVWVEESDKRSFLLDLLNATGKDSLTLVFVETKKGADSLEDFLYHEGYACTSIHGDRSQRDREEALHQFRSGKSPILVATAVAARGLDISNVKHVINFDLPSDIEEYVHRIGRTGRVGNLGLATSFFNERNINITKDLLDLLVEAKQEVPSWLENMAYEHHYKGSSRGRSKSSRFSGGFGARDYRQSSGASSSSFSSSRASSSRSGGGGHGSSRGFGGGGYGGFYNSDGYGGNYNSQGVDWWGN

CCCCc1cn(-c2ccc(S(=O)(=O)Nc3ccccc3O)cc2)nn1
inhibition [1]: 57%

C[C@@]1(O)[C@H](O)[C@@H](CO)O[C@H]1n1ccc2c(N)ncnc21 [BETA-2'-C-METHYL-7-DEAZA-ADENOSINE]
EC50 (West Nile virus [2]): 4.5 µM

CCCCc1cn(-c2cccc(S(=O)(=O)Nc3ccccc3)c2)nn1
inhibition [1]: 31%

CCCCc1cn(-c2cccc(S(=O)(=O)Nc3ccccc3OC)c2)nn1
inhibition [1]: 98%

CCOC(=O)[C@@](C)(O)[C@@H]1C[C@@H](CO[Si](c2ccccc2)(c2ccccc2)C(C)(C)C)O[C@H]1n1cc(F)c(=O)[nH]c1=O
EC50 (West Nile virus [2]): 27 µM

CCCCc1cn(-c2cccc(S(=O)(=O)Nc3ccccc3C(F)(F)F)c2)nn1
Activity (West Nile virus [3]): Active
IC50 (Vero): > 200 µM
Activity (West Nile virus [4]): inactive
IC50 [5]: > 200 µM
Activity (West Nile virus [6]): Active
EC50 (West Nile virus [7]): 23.1 µM
Activity (West Nile virus [8]): inactive
Activity (West Nile virus [9]): inactive
IC50 (A549): 21.3 µM
remaining at 1 h, 50 µM [10]: 99%
EC50 (West Nile virus [11]): 3.4 µM
Papp [12]: 0.21 ×10⁻⁶ cm/s
Activity (West Nile virus [13]): Active
inhibition [1]: 98%
EC50 (West Nile virus [14]): 12 µM
Activity (West Nile virus [15]): Active
IC50 (Huh-7): > 200 µM

C[C@@]1(O)[C@H](O)[C@@H](CO)O[C@H]1n1cnc2c(=O)[nH]c(N)nc21 [2'-B-METHYL-GUANOSINE]
EC50 (West Nile virus [2]): 30 µM

O=[N+]([O-])c1cccc(S(=O)(=O)Nc2ccccc2O)c1
IC50 [5]: > 200 µM
EC50 (West Nile virus [7]): 120 µM
remaining at 1 h, 50 µM [10]: 98.3%
Papp [12]: < 0.1 ×10⁻⁶ cm/s
inhibition [1]: 98%
CC50 at 72 h [16]: 175 µM

CCCCc1cn(-c2ccc(NC(=O)Nc3ccccc3C)cc2)nn1
IC50 [5]: > 200 µM
EC50 (West Nile virus [7]): 8.8 µM
remaining at 1 h, 50 µM [10]: 99%
inhibition [1]: 98%
CC50 at 72 h [16]: > 200 µM

CCCCc1cn(-c2cccc(S(=O)(=O)Nc3ccccc3O)c2)nn1
ID50 [17]: 0.3 µM
EC50 (West Nile virus [7]): 2.3 µM
ID50 [18]: 20 µM
remaining at 1 h, 50 µM [10]: 95.6%
ID50 [19]: 2.2 µM
Papp [12]: 0.1 ×10⁻⁶ cm/s
inhibition [1]: 83%
CC50 at 72 h [16]: > 200 µM

CCc1cn(-c2cccc(S(=O)(=O)Nc3ccccc3C(F)(F)F)c2)nn1
inhibition [1]: 71%

O=S(=O)(Nc1ccccc1C(F)(F)F)c1cccc(-n2cc(C3CCCCC3)nn2)c1
inhibition [1]: 52%
